An excerpt weighted towards active compounds, which were near 2.9% of everything screened.
Apaf1 inhib: inhibitors of human Apaf-1 apoptosome, primary screen, biochemical, DEVD-Rh110 fluorescence, uHTS; 0.71% of 330,000 active; AID 489030, 2010; reconstituted apoptosome caspase-3 activity; inhibition, % at 20 µM; active = inhibition of at least 40% at 20 µM;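 note: plate controls were DMSO wells for no effect and DEVD-CHO caspase inhibitor wells for full effect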
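Material: reconstituted apoptosome with Apaf-1, cytochrome c, caspase-9, procaspase-3, dATP / Buffer or medium: pH 7.5 Hepes buffer with CHAPS, BSA, DTT / Also added: cytochrome c with DEVD-Rh110 / Schedule: compound with Apaf-1, dATP, procaspase-3 30 min, then 50 min reaction, room temperature / Technique: rhodamine 110 fluorescence at Ex 480/Em 540 nm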
MEKK3 PB1 HTS: modulators of MEKK3-MEK5 PB1 binding, primary screen, biochemical, wildtype MEKK3, multiplex bead flow cytometry, Alexa488-MEK5. bead-based flow cytometry, Alexa488-MEK5 binding to MEKK3; actives lie on both sides; 0 = blocked by unlabeled MEK5, 100 = vehicle. 1.4% of 290,000 active. binding response (% of control), % at 10 µM. AID 1529, 2009. Mitogen-activated protein kinase kinase kinase 3 (Homo sapiens), Q99759;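 active = binding response more than 3 SD above or below the average of its plate-row segment, actives on both sides; inconclusive = wells at one plate position flagged as instrument error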;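 note: Alexa488 bead fluorescence after subtracting the streptavidin-only scavenger bead signal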
MEKK2 WT-MEK5: modulators of MEK5 binding to wildtype MEKK2, primary screen, biochemical, multiplex bead flow cytometry, Alexa488-MEK5. Mitogen-activated protein kinase kinase kinase 2 (Homo sapiens), Q9Y2U5. Alexa488-MEK5 binding to MEKK2 WT; actives lie on both sides. binding response (% of control), % at 10 µM. 1.1% of 290,000 active. AID 1531, 2009; in the data active = binding response below about 67% or above about 130%; inconclusive = no clear call, values can overlap the other calls; inactive = in between
MEKK2 mut-MEK5: MEK5 binding signal on mutant MEKK2 PB1, primary screen, biochemical, multiplex bead flow cytometry, Alexa488-MEK5; Alexa488-MEK5 binding to MEKK2 mutant; 0.35% of 290,000 active; percent response, % at 10 µM; AID 1530, 2009; in the data active = percent response above about 24%, passing the limit was not always enough
UBC13 polyUb: UBC13 polyubiquitin chain formation inhibitors, primary screen, biochemical, TR-FRET, uHTS. 0.47% of 330,000 active. Ubiquitin-conjugating enzyme E2 N (Homo sapiens), P61088. inhibition, % at 20 µM; in the data active = inhibition above about 45%, passing the limit was not always enough; inconclusive = no clear call, values can overlap the other calls
Casp3 UBC13 ctr: CASP3 inhibitor validation, counterassay for project on UBE2N polyubiquitination blockers, biochemical, one dose; shares compounds with UBC13 polyUb; Recombinant caspase-3, Caspase-Glo 3/7 luminescence, 60 min; inhibition, % at 20 µM; 4% of 1,400 active; AID 488856, 2010;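 active = mean inhibition across replicates above about 26%, limit read from the data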;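 note: plate controls were DMSO with caspase-3 for no effect and DMSO wells lacking enzyme for full effect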
UBC13 conf: UBC13 polyubiquitination inhibitors, single-point retest, confirmation, biochemical, TR-FRET, single concentration. 68% of 1,400 active. shares compounds with UBC13 polyUb. inhibition, % at 10 µM; in the data active = inhibition above about 45%; inconclusive = no clear call, values can overlap the other calls
Apaf-1 inh conf2: Apaf-1 inhibitors, single-dose retest, confirmation, biochemical, fluorescence, DEVD-Rh110, 20 µM | shares compounds with Apaf1 inhib | reconstituted apoptosome, caspase-3 DEVD-Rh110 fluorescence | inhibition, % at 20 µM | 25% of 1,800 active | AID 504614, 2011;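 active = mean inhibition of at least 40% at 20 µM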;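 note: plate controls were DMSO wells for no effect and DEVD-CHO caspase inhibitor control wells for full effect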
Rh110 quench: Rh110 fluorescence interference by putative Apaf-1 inhibitors, confirmation, artefact control for Apaf-1 inhibitor project, biochemical, 20 µM; shares compounds with Apaf1 inhib; quenched caspase reaction; activation (fluorescence interference), % at 20 µM; 1,800 tested, under 10 active; AID 504615, 2011;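 active = signal rise of 40% or more at 20 µM, treated as a fluorescence artifact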
Fluor interf inh: fluorescence interference of Apaf-1 inhibitor hits, dose response, artefact control for Apaf-1 inhibitor project; IC50, µM; 460 tested, under 10 active; fluorescence interference counterscreen, Apaf-1 assay format; shares compounds with Apaf1 inhib; call rule not given here
Active calls of the source: *; ? = inconclusive; / = not tested or not shown.

SMILES	Apaf1 inhib	MEKK3 PB1 HTS	MEKK2 WT-MEK5	MEKK2 mut-MEK5	UBC13 polyUb	Casp3 UBC13 ctr	UBC13 conf	Apaf-1 inh conf2	Rh110 quench	others
NC(=O)CCN1CCCCC1	-1.1	98.0	91.0	-10.0	0.3	/	/	/	/
NC1=NC[C@@H](CC2CCCCC2)N1CCc1cc(C(F)(F)F)cc(C(F)(F)F)c1	78.7*	/	/	/	91.2*	-3.6	101.0*	50.5*	28.7	Fluor interf inh=>100
C#CCOCCOCCOCCNc1nc(N2CCN(C(=O)[C@H](Cc3cc4ccccc4[nH]3)n3cc(C(N)CC(C)C)nn3)CC2)nc(N2CCN(C(=O)[C@H](CCC(=O)O)n3cc(C(N)[C@H](C)CC)nn3)CC2)n1 (some centres undefined)	0.7	100.0	108.0	4.0	-4.8	/	/	/	/
CN(C)CCN(C(=O)C1=COCCO1)c1nc2ccc(F)cc2s1	9.3	101.0	106.0	4.0	-4.2	/	/	/	/
COC(=O)c1ccccc1S(=O)(=O)N1CCC(C(=O)N2CCC2)CC1	55.4*	/	/	/	78.7*	0.1	63.6*	27.3	-0.9
C#CCOCCOCCOCCNc1nc(N2CCN(C(=O)C([C@@H](C)O)n3cc([C@@H](N)CCCCN)nn3)CC2)nc(N2CCN(C(=O)[C@H](CO)n3cc([C@@H](N)C(C)C)nn3)CC2)n1 (some centres undefined)	52.5*	/	/	/	104.9*	-5.2	110.7*	8.3	3.0
O=C(O)CC(C(=O)O)N1C(=O)/C(=C/C=C/c2ccco2)SC1=S (centres undefined)	85.4*	81.0	81.0	-24.0	73.9*	2.2	47.7*	48.7*	1.2	Fluor interf inh=>100
COc1ccccc1-c1sc2cc3c(cc2c1-c1ccc(OCCN2CCCCC2)cc1)OCO3	59.4*	/	/	/	77.3*	0.3	69.4*	8.5	1.3
Cc1ccn2cc(-c3ccc(Br)cc3)nc2c1	-10.5	95.0	97.0	-4.0	-2.9	/	/	/	/
CCOC(=O)c1ccc(NS(=O)(=O)c2c(C)n[nH]c2C)cc1	-3.3	/	/	/	5.7	/	/	/	/
COc1ccccc1OCc1nc(C#N)c(NCCCn2ccnc2)o1	0.2	97.0	99.0	-6.0	-8.8	/	/	/	/
COc1ccc(C2=Nn3c(nnc3-c3ccccc3F)SC2)cc1OC1CCCC1	47.3*	/	/	/	55.4*	6.8	40.4	23.4	8.8
COc1ccc(Br)cc1/C=C\C(=O)NCc1cccnc1	-0.9	109.0	95.0	-9.0	3.9	/	/	/	/
COc1ccc(NS(=O)(=O)c2cc(C(=O)N3CCC3)ccc2C)cc1	47.5*	/	/	/	71.4*	2.6	77.3*	12.8	3.5
N=c1n(CC(=O)c2ccc(Br)cc2)c2ccccc2n1Cc1ccccc1	53.4*	/	/	/	57.1*	-2.6	61.2*	-34.4	19.0
COc1ccc(C(=O)c2c3ccccc3[n+]([O-])n2CCCN)cc1	7.7	/	/	/	-12.1	/	/	/	/
CN(C)C/C=C/C(=O)Nc1cccc(-c2c[nH]c3ncnc(Oc4ccc(NC(=O)CC(=O)Nc5ccc(F)cc5)cc4F)c23)c1	63.0*	/	/	/	112.1*	2.9	117.3*	21.6	0.8
CC(=O)C1=C(O)C(=O)N(c2ccc(S(=O)(=O)Nc3nccs3)cc2)C1c1ccc(F)cc1 (centres undefined)	5.2	98.0	99.0	-5.0	-0.3	/	/	/	/
CC(=O)N1N=C(c2cccc(NS(C)(=O)=O)c2)CC1c1ccc2c(c1)OCO2 (centres undefined)	-20.7	99.0	106.0	3.0	-5.2	/	/	/	/
O=C(CN1C(=O)c2cccc3cccc1c23)N1CCN(c2ccc(F)cc2)CC1	2.0	106.0	107.0	2.0	13.2	/	/	/	/
CCC(C)[C@H]1CN=C(N)N1CCc1cc(C(F)(F)F)cc(C(F)(F)F)c1 (some centres undefined)	56.5*	98.0	102.0	3.0	79.4*	-3.1	46.5*	22.1	-2.5
NC1=NC[C@H](c2ccccc2)N1CCc1cc(C(F)(F)F)cc(C(F)(F)F)c1	54.3*	110.0	106.0	10.0	80.4*	-2.4	53.0*	29.8	7.6
COc1cc2sc(-c3ccccc3OC)c(-c3ccc(OCCN4CCCCC4)cc3)c2cc1OC	65.7*	/	/	/	76.5*	-1.3	73.5*	25.3	12.3
C#CCOCCOCCOCCNc1nc(N2CCOCC2)nc(N2CCN(C(=O)[C@H](CCCCN)n3cc(CN)nn3)CC2)n1	48.5*	/	/	/	96.2*	-2.3	89.1*	0.1	6.5
CCOC(=O)c1cc(C#N)c(SCC(N)=O)[nH]c1=O	6.4	99.0	100.0	-1.0	0.4	/	/	/	/
SMILES	Apaf1 inhib	MEKK3 PB1 HTS	MEKK2 WT-MEK5	MEKK2 mut-MEK5	UBC13 polyUb	Casp3 UBC13 ctr	UBC13 conf	Apaf-1 inh conf2	Rh110 quench	others
CC[C@]12c3[nH]c4ccc(Cl)cc4c3CCN1C(=O)[C@@H](CC(=O)NC/C=C(\C)CCC=C(C)C)C[C@@H]2C(=O)N1CCN(C(=O)C2CC2)CC1	35.2	/	/	/	/	/	/	/	/
CN1CCN(S(=O)(=O)c2ccc(SCCOc3ccccc3)nc2)CC1	2.4	81.0	88.0	-6.0	0.4	/	/	/	/
Oc1ccc(C[C@@H]2CNCCN2CCC23CC4CC(CC(C4)C2)C3)cc1	47.0*	/	/	/	58.1*	-3.3	24.7	1.5	5.1
NS(=O)(=O)c1ccc(NCCCn2ccnc2)c([N+](=O)[O-])c1	-11.5	104.0	105.0	9.0	-9.4	/	/	/	/
CC1=CC(C)(C)N(C(=O)c2ccccc2)c2ccccc21	15.9	103.0	97.0	-1.0	2.8	/	/	/	/
CCn1ncc(Br)c1C(=O)Nc1c(C)nn(Cc2c(F)c(F)c(F)c(F)c2F)c1C	-9.2	99.0	101.0	1.0	5.2	/	/	/	/

Compound activity as filed in PubChem BioAssay.
